Source: PubChem (The Scripps Research Institute Molecular Screening Center)
HTR2A ag: mouse HTR2A agonism via beta-arrestin recruitment | CHO-K1 mHTR2A beta-arrestin complementation, luminescence; percent of 30 µM serotonin response | activation, % at 7.6 µM | 360,000 tested, 0.66% active;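 active means activation above a run cutoff, the mean activation of all tested compounds plus 3 SD, cut at about 14% in these data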
Target sequence (P35363 whole entry, looked up): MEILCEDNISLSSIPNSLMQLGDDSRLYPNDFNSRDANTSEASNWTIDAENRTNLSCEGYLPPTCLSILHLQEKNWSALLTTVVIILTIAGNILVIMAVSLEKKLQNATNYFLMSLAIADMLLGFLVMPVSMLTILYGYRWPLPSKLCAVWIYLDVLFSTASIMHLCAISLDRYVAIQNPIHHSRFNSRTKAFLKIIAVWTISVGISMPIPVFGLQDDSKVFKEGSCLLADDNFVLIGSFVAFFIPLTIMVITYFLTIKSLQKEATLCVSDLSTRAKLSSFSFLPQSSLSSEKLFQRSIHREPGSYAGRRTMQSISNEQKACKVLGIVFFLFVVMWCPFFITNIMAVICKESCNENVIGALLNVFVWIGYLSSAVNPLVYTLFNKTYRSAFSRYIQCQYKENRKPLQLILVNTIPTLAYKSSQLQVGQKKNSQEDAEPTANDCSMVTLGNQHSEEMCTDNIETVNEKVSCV
TAAR1 ag: agonists of human TAAR1; CHO RD-HGA16 TAAR1, Fluo-8 calcium fluorescence; vehicle wells 0%, saturating PEA agonist 100%; activation, % at 3 µM; 360,000 tested, 0.99% active;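 active means activation above the mean activation of all test compounds in the run plus 3 SD, cut at about 38% in these data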
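Test system: RD-HGA16 (CHO) cells co-expressing Gα16 and hTAAR1; dosing: one-point dosing at 3 µM (nominal); timing: 17-24 h seeding, 75 min 37 °C dye, 30 min RT; signal: kinetic Fluo-8 calcium fluorescence; read-out basis: % activation relative to PEA EC100 response; controls: DMSO and PEA EC100; replicates: n 1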
M1 antag: blocks human M1 muscarinic receptor | AID 588852 | 360,000 tested, 1.3% active | inhibition, % at 3 µM | CHO-K1 hM1, Fluo-8 calcium fluorescence, ACh EC80 antagonist;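 active means percent inhibition above its own plate's cutoff, namely the mean of that plate's compound wells plus 3 SD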;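 further: peak over basal fluorescence ratio during 140 s after agonist addition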
TAAR1 antagonist: human TAAR1 antagonism. Q96RJ0. CHO RD-HGA16 TAAR1, Fluo-8 calcium fluorescence, antagonist. inhibition, % at 3 µM. 360,000 tested, 1.5% active;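 active means inhibition above a per-plate cutoff, the mean inhibition of test compounds on that plate plus 3 SD, cut at about 49% in these data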
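Test system – hTAAR1-expressing CHO RD-HGA16 cells, Gα16-coupled · Reagent – β-PEA at EC80 concentration, post-compound challenge · Compound dosing – 3 µM, single point · Timing – 140 s kinetic read after compound, 140 s after agonist · Detection – Fluo-8 intracellular calcium dye fluorescence, real-time kinetic reads · Control set – DMSO and EC80 PEA controls · Repeats – n of 1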
M1 PAM: positive allosteric modulators of human M1 muscarinic receptor | 360,000 tested, 0.088% active | CHO-K1 hM1, Fluo-8 calcium fluorescence, ACh EC20; 0% = ACh EC20, 100% = maximal ACh | P11229 | activation, % at 3 µM | AID 588819; in the data active means activation above about 19%, passing the limit was not always enough
M1 ag: activates human CHRM1 receptor. P11229. CHO-K1 hM1, Fluo-8 calcium fluorescence, agonist mode; 0% DMSO, 100% acetylcholine EC100. activation, % at 3 µM. 360,000 tested, 0.33% active;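 active means activation above the run's mean compound activation plus 3 SD, cut at about 16% in these data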;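 further: peak over basal fluorescence ratio within a 140 s kinetic read after compound addition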
nonsel antag count: nonselective antagonism, TAAR1 counter-screen; 2,400 tested, 77% active; inhibition, % at 3 µM; shares compounds with TAAR1 antagonist; AID 651780; counterscreen cell line, calcium fluorescence, antagonist mode; in the data active means inhibition above about 22%;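 further: CHO-Ga16 host cells stimulated with ATP at an EC80 level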
TAAR1 ant conf: confirmation of human TAAR1 antagonists; shares compounds with TAAR1 antagonist; TAAR1-expressing cells, fluorescence antagonist read-out; inhibition, % at 3 µM; 2,400 tested, 40% active; AID 651785; in the data active means inhibition above about 49%;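 further: CHO-Ga16 host cells challenged with agonist PEA near its EC80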
Ga16 ag counter: counter-screen for TAAR1 antagonists: nonselective Ga16 agonists; activation, % at 3 µM; 2,400 tested, 18% active; Ga16-expressing cells, calcium fluorescence, agonist counterscreen; shares compounds with TAAR1 antagonist; in the data active means activation above about 12%
TAAR1 ag counter: activates human TAAR1 in antagonist counter-screen. shares compounds with TAAR1 antagonist. hTAAR1 cell line, fluorescence activation, agonist mode. activation, % at 3 µM. 2,400 tested, 2% active; in the data active means activation above about 37%;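 further: CHO cells stably expressing TAAR1 with calcium dye readout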
Hits are given with their value; – = inactive; · = no result shown. The list is not random: actives were taken first. Their share in the collection is about 3.9%.

SMILES	HTR2A ag	TAAR1 ag	M1 antag	TAAR1 antagonist	M1 PAM	M1 ag	nonsel antag count	TAAR1 ant conf	Ga16 ag counter	TAAR1 ag counter
O=C(Cn1cnc2ccccc21)N1CCN(S(=O)(=O)c2ccccc2)CC1	–	–	–	–	–	–	·	·	·	·
Cc1cccc(NC(=O)c2cccc(N3C(=O)C4C5C=CC(C6CC56)C4C3=O)c2)c1 (configuration not stated)	–	–	–	58	–	–	35	–	–	–
CC(C)(C)c1ccc(C(=O)N2CCC(=O)N([C@H](COCc3ccccc3)Cc3ccccc3)CC2)cc1	–	–	·	71.2	·	·	27.3	50.2	–	–
NC(=O)C1CCN(C(=O)Nc2csc3ccccc23)CC1	–	–	–	–	–	–	·	·	·	·
COc1ccc(-n2nc(C(=O)NCC(=O)Nc3cc(OC)c(OC)c(OC)c3)c3ccccc3c2=O)cc1OC	–	–	30.4	64.0	–	–	28.6	51.1	–	–
COc1ccc(-c2c(C(=O)c3ccc(Br)cc3)[nH]c(N)c2C(=O)c2ccccc2)cc1OC	–	–	·	60	·	·	–	–	–	–
CC(/C=C/C1[C@H](C)C[C@H](O[C@@H]2O[C@H](CO)[C@@H](O)[C@H](O)[C@H]2O)CC1(C)C)O[C@H]1O[C@H](CO)[C@@H](O)[C@H](O)[C@H]1O (some centres not stated)	–	–	–	–	–	–	·	·	·	·
COc1ccccc1CNC(=O)c1cc(-c2ccccc2)nn1CC1CC(c2cccnc2)=NO1 (configuration not stated)	–	–	–	53	–	–	–	–	–	–
COc1ccc(OC)c(NC(=O)Cc2csc(NC(=O)Nc3ccccc3OC)n2)c1	–	–	–	65	–	–	39	54	–	–
Cc1cc(Cl)ccc1OCC(=O)NNC(=O)C1CCN(c2ncnc3sc(C)c(C)c23)CC1	–	–	–	78.0	–	–	38.7	51.6	13.5	–
Cc1c(C(=O)OCC(=O)N2CCC(C)CC2)oc2ccccc12	–	–	–	–	–	–	·	·	·	·
C=CCNc1cc(F)ccc1S(=O)(=O)NCC=C	–	–	–	–	–	–	·	·	·	·
O=C(CCN1C(=O)/C(=C/c2ccc(F)cc2)SC1=S)NNC(=O)c1cccnc1	–	–	–	–	–	–	·	·	·	·
S=c1[nH]nc(Cc2ccc(Cl)cc2)o1	–	–	–	–	–	–	·	·	·	·
CCCCC[C@@H]1[C@H]2[C@H]3C(=O)N(c4ccccc4)C(=O)[C@H]3CC(=O)[C@H]2[C@H](c2ccccc2)N1S(=O)(=O)c1ccc(C)cc1	–	–	–	–	–	–	·	·	·	·
COc1ccc(-c2cc(C(=O)N(C)CC(=O)Nc3ccccc3C(F)(F)F)c3ccccc3n2)cc1OC	–	–	–	66.7	–	–	33.9	49.1	–	–
Cc1ccc(NC(=O)Nc2cc(C(F)(F)F)c[nH]c2=O)cc1	–	–	–	–	–	–	·	·	·	·
N#Cc1cc(C#N)c(N2CCN(c3cccc(Cl)n3)CC2)nc1N	–	–	–	57.9	–	–	33.7	49.2	19.4	–
CCn1c(C)nc2cc(C(=O)NNC(=S)NC(=O)c3ccc(OC)cc3)ccc21	–	–	–	–	–	–	·	·	·	·
COc1ccc(CCNC(=O)c2ccc(CS(=O)(=O)Cc3ccc(C)cc3)o2)cc1OC	–	–	–	–	–	–	·	·	·	·
CCOC(=O)C1=C(COC(=O)/C=C/c2cccc(Br)c2)NC(=O)NC1C (configuration not stated)	–	–	–	58.5	–	–	–	–	–	–
CC1(C(=O)Nc2ccccc2)CCN1C(=O)Cc1ccc(-c2ccccc2)cc1 (configuration not stated)	–	–	–	–	–	–	·	·	·	·
CC(=O)c1cccc(NC(=O)CSc2ccc(-c3ccc4c(c3)OCO4)nn2)c1	–	–	–	54	–	–	27	–	–	–
